# Hits are enriched below; roughly 2.6% of the tested compounds scored in any of these assays.
# HSV replic up: HSV replication enhancement; AID 1956; hit rate 0.005% among 220,000; maximum fold increase; HSV replication augmentation in cells, fold increase; in the data active = maximum fold increase above about 1.5; tested in PC3 cells
# Rad51 HR inh: blocks human Rad51 in homologous recombination. Q06609. hRad51 DNA strand exchange, fluorescence dequenching. inhibition, % at 10 µM. hit rate 0.085% among 200,000. AID 1385;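 active = inhibition above 40% at the single screening dose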;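 also: 0% = DMSO control wells and 100% = blanks with heterologous ssDNA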
#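 Read-out basis: percent inhibition relative to plate controls and blanks / Assay system: human Rad51 nucleoprotein filaments preassembled on unlabelled ssDNA / Timing: filaments 15 min 37 °C, then compound 30 min / Control set: per-plate controls and blanks / Technique: fluorescence dequenching at 485/520 nm / Compound: 10 µM final, single point / Also added: Fluorescein- and BHQ1-tagged 47-mer duplex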
# HSF-1 act: increases HSF-1 driven luciferase reporter signal. NIH3T3-HGL HSF-1 luciferase reporter, MG132, 8 h; 100% = twice DMSO control signal. activation, % at 9 µM. hit rate 1.7% among 300,000. AID 504408;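 active = mean replicate activation of at least 50% with a set share of replicates each reaching 50%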;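 also: 0% = median of the neutral control wells and 100% = twice that signal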
# Hsp70 act: transcriptional activators of Hsp70; HeLa Hsp70 promoter luciferase reporter, luminescence; scaled: vehicle 0, proteasome-inhibitor control 100%; activation, % at 10 µM; hit rate 0.04% among 200,000;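 active = activation above the mean across all tested compounds plus 3 SD, cutoff set per campaign, cut at about 5.5% in these data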;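 also: 100% = MG132 at 30 µM as the positive control and 0% = DMSO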
# HSF1 inh: HSF1 inhibition; AID 2098; NIH3T3-HGL HSE-luciferase, MG132-induced, luminescence 8 h; stronger effect = lower value; hit rate 0.77% among 300,000; activity change, negative = inhibition, % at 7.5 µM (by protocol);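 active = more than half of replicate wells show activity change below -50%, luminescence cut by over half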;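 also: luciferase reports HSF-1 transcriptional activity via heat shock element; 0% = median of DMSO wells and -100% = zero luminescence signal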
# MDM2 E3 inh: Mdm2 E3 ligase (human) inhibition | Q00987 | cell-based MDM2 ubiquitination luciferase reporter, 2 h; 0 = plate control, 100 = twice control, blank-subtracted | signal enhancement, % at 5 µM | hit rate 0.11% among 210,000 | AID 1230;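 active = signal enhancement of 30% or more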;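 also: luminescence tracks abundance of the self-degrading MDM2-luciferase fusion protein; higher signal means inhibition of MDM2 E3 ligase activity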
# Target sequence (Q00987 whole entry, looked up, the tested form may be a part): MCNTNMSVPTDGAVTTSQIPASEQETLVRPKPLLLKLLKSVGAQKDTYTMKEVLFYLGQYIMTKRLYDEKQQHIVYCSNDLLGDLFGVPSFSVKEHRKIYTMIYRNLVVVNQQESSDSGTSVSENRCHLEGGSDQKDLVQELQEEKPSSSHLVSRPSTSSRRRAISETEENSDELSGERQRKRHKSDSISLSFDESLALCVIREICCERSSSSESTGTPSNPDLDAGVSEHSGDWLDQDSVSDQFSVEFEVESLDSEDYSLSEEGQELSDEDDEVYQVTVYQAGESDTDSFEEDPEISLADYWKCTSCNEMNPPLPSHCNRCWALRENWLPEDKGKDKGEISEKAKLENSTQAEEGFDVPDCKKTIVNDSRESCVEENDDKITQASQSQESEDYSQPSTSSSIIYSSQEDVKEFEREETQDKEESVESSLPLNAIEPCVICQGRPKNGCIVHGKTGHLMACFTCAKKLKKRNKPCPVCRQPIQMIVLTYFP
#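 Assay system: stable mammalian line carrying autodegrading MDM2–luciferase fusion reporter; amount: 2000 cells seeded into each well; buffer or medium: DMEM; benchmarks: plate control and blank wells; signal: luciferase luminescence; timing: 2 h compound exposure at 37 °C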
# The depositor's hits bear a star; i = inactive; . = not tested or not shown.
SMILES,HSV replic up,Rad51 HR inh,HSF-1 act,Hsp70 act,HSF1 inh,MDM2 E3 inh
COCCn1c(C)cc(C(=O)CSc2nnc3ccccn23)c1C,i,16.2,-59.6,-0.4,-51.2*,-76.5
Cc1nn(-c2ccccc2)c(C)c1/C=N/NC(=O)CSc1nnc(SCc2cccc3ccccc23)s1,i,23.6,46.9,-0.3,32.5,0.9
O=[N+]([O-])c1ccccc1OCc1nc(-c2cccs2)no1,i,-0.3,82.4*,-0.1,27.2,-11.7
CCc1cc2c(=O)n(C(C)C(=O)OC3CCCCC3)cnc2s1 (stereo not drawn),i,-1.0,66.5*,0.2,31.8,-4.3
CCc1nc(SCC(=O)NCCc2ccccc2)c2oc3ccccc3c2n1,i,-0.8,12.7,-0.3,-4.8,-16.2
COc1ccc2c(c1)oc(=O)c1c3ccccc3[nH]c21,i,-2.3,71.0*,0.3,21.1,-22.7
CCOC(=O)c1c(NC(=S)N2CCOCC2)sc2c1CCN(C(=O)OCC)C2,i,-8.7,27.7,.,32.9,-9.3
CC(C)CCN1CCN(Cc2cccc(-n3cccn3)c2)CC1CCO (stereo not drawn),i,-8.8,4.0,-0.3,-8.7,1.8
COC(=O)c1nccnc1C(=O)Nc1ccccc1N1CCOCC1,.,.,-6.1,.,-4.6,.
CS(=O)(=O)N1N=C(c2ccc(Br)cc2)CC1c1cccs1 (stereo not drawn),i,3.0,52.3*,-0.3,28.3,-23.9
C=C(C(=O)c1ccccc1)C(CC(=O)c1ccccc1)c1ccccc1 (stereo not drawn),i,5.1,144.3*,-0.5,85.6,-14.4
S=C(NCCN1CCOCC1)N1CCN(c2cccc(Cl)c2)CC1,.,.,-0.6,.,-2.7,.
O=C(NC(=S)Nc1ccccc1Br)c1ccco1,.,.,42.7,.,23.8,.
CC(NC(=O)c1cc2cc(F)ccc2[nH]1)c1ccccc1 (stereo not drawn),.,.,-8.9,.,1.3,.
O=C(O)c1ccn(Cn2cnc3ccccc32)n1,i,13.8,-79.8,0.1,-75.3*,-12.2
CCCCC(=O)Nc1cccc(NC(=O)c2cccc(Br)c2)c1,i,-3.6,-69.6,-0.3,-62.3*,-4.2
COc1ccc(CCNC(=O)c2sc3cc(C)ccc3c2Cl)cc1,i,5.4,2.7,-0.1,0.4,-12.6
Cc1cc(C)cc(NC(=O)CN2CCN(CCN=CC3=C(O)CC(c4ccc(Cl)cc4)CC3=O)CC2)c1 (stereo not drawn),i,.,4.9,-0.2,-2.3,-6.2
Cn1cc([N+](=O)[O-])c(C(=O)Nc2ccc(C3CCCCC3)cc2)n1,i,15.8,74.7*,-0.1,94.0,-4.1
O=C(c1cc2ccccc2o1)N1CCN(S(=O)(=O)/C=C/c2ccccc2)CC1,i,24.4,4.8,0.0,-4.8,-8.1
O=C(Nc1nc2cc3c(cc2s1)OCCO3)c1ccco1,.,.,-61.4,.,-54.9*,.
Cc1cc(-c2ccccc2)c2ccc(NC(=O)C(C)(C)C)nc2n1,.,.,-69.5,.,-61.9*,.
O=C(Cn1nnc2ccccc21)NNC(=S)NC1CCCCC1,i,30.9,-73.0,-0.3,-65.5*,1.5
CC(C)(C)NC(=O)c1cc([N+](=O)[O-])ccc1N1CCCCC1,i,-17.1,10.4,-0.6,2.0,-20.8
O=C(Nc1ccc(Nc2ccccc2)cc1)c1ccco1,i,-1.0,66.6*,0.3,30.9,-21.5
SMILES,HSV replic up,Rad51 HR inh,HSF-1 act,Hsp70 act,HSF1 inh,MDM2 E3 inh
CNC(=O)/C(C#N)=C/c1ccc(-c2ccc(OC)cc2[N+](=O)[O-])o1,i,-2.4,-90.8,0.0,-89.3*,5.7
O=C(CN(c1ccccc1)S(=O)(=O)c1ccccc1[N+](=O)[O-])NN=C1CCCCCCC1,i,.,-11.0,-0.1,-9.9,-3.0
O=C(NC(=C(Cl)Cl)S(=O)(=O)c1ccc(Cl)cc1)c1ccccc1,i,13.1,67.0*,.,56.6,9.7
COc1ccc(-c2nc(-c3ccncc3)no2)cc1,.,.,54.0*,.,27.2,.
C(=N\Nc1nc2ccccc2[nH]1)/c1ccncc1,i,8.3,-3.8,0.2,-12.8,-5.0
CC1CC(C)CN(C(=O)CCC(=O)Nc2nnc(C3CCCCC3)s2)C1 (stereo not drawn),.,.,10.2,.,5.7,.
CCN(CC(=O)NCc1cccs1)C(=O)c1ccc(S(=O)(=O)Nc2ccccc2C)cc1,.,.,1.5,.,11.4,.
O=C(OCC(=O)N1CCN(C(=O)c2ccco2)CC1)c1sc2cc(F)ccc2c1Cl,i,0.6,-65.6,-0.3,-54.7*,-5.3
Cc1c(C(=O)/C=C/c2cccs2)oc2ccc(F)cc12,i,-8.0,106.0*,-0.1,38.3,-17.1
CC(=O)Nc1ccc(Nc2nc(C)c([N+](=O)[O-])c(Nc3ccc(NC(C)=O)cc3)n2)cc1,i,-9.1,-4.8,-0.3,-4.4,-12.0
Cc1cc(C(=O)CSc2nc3ccccc3c(=O)n2C)c(C)n1CC1CCCO1 (stereo not drawn),i,12.9,0.4,0.4,0.8,-28.8
CN1CCc2c(sc(NC(=O)c3cc(Cl)sc3Cl)c2C(N)=O)C1,.,.,-20.0,.,-16.7,.
Cc1nn(C(C)C(=O)NCCCc2ccccc2)c(=O)c2nn(-c3ccccc3)c(C)c12 (stereo not drawn),.,.,-2.1,.,2.4,.
CN(C)S(=O)(=O)c1ccc2nnn(O)c2c1,i,7.1,21.2,-0.3,2.8,-7.3
S=C(NCC1CCCO1)N1CCN(Cc2ccccc2Cl)CC1 (stereo not drawn),i,-5.3,13.1,-0.1,7.9,-1.2
CN(C)c1nc(N)nc(CSc2nnnn2-c2ccc(F)cc2)n1,i,-0.2,60.2*,0.2,20.4,-7.7
Cc1cc(S(=O)(=O)N2CCCC2)ccc1OCC(=O)NCc1ccccn1,.,.,0.0,.,4.7,.
CCCCCCC(=O)N1C/C=C\C(c2ccc(OC)cc2)N(Cc2ccc(F)cc2)C(=O)[C@H]1Cc1ccccc1 (stereo partly drawn),i,-2.7,.,.,3.8,21.4
Cc1cc(C)nc(NC(=O)COc2cc(Cl)cc(Cl)c2)n1,i,-5.5,-76.9,-0.1,-71.0*,-9.2
O=C(Nc1nc2cc3c(cc2s1)OCO3)c1ccco1,i,.,.,.,.,.
Cc1c(C(=O)Nc2cccc([N+](=O)[O-])c2)cnn1-c1ccccc1,.,.,34.2,.,14.4,.
COc1ccc(C(=O)NCCOc2ccccc2Cl)c(OC)c1OC,.,.,53.9*,.,56.5,.
Cc1ccc(-c2nnc(-c3cccc(Br)c3)o2)cc1,i,-2.6,64.0*,-0.3,30.4,-9.8
Cc1cc(OCC(=O)Nc2ccncc2)ccc1Cl,.,.,-0.8,.,-1.0,.
O=C(Nc1cccc(F)c1)/C(=C/c1ccco1)NC(=O)c1ccco1,.,.,2.0,.,1.9,.
Cc1ccc(S(=O)(=O)c2ccc(Cl)cc2)cc1S(N)(=O)=O,.,.,-22.3,.,-4.6,.
CC1(C)CC(=O)C2=C(C1)OC(N)=C(C#N)C2C#Cc1ccccc1 (stereo not drawn),i,-21.3,77.7*,0.0,21.9,2.3
Cc1cc([N+](=O)[O-])ccc1NC(=O)c1csc(C)c1C,.,.,53.5*,.,23.6,.
